Laboratory results: ChEMBL document CHEMBL1138564, “Microwave-induced synthesis and anti-microbial activities of 7,10,11,12-tetrahydrobenzo[c]acridin-8(9H)-one derivatives” (2009)
≈ marks a conversion by molar mass, not a printed value. Calls of active or inactive are those of the source. The calls are words filed in the database; no cut-off is given here.

Key:
Rhodotorula mucilaginosa [1] = test: Antimicrobial activity against Rhodotorula rubra NCIM 3174 at 500 ug/disk after 72 hrs by disk diffusion method; assay type: functional; settings: NCIM 3174, 72 h, read-out: DIZ
Outline: (§1)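 Fungal disc diffusion. 100 µl of suspension at 10⁶ CFU/ml was spread on Sabouraud's dextrose agar. Discs carrying test compound in DMSO were applied, with a DMSO-only disc as negative control. Plates were incubated at 27 °C for 72 h, and the zone of inhibition diameter was measured.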

Aspergillus flavus [2] = test: Antimicrobial activity against Aspergillus flavus NCIM 902 at 1000 ug/disk after 72 hrs by disk diffusion method; assay type: functional; settings: NCIM 902, 72 h, read-out: DIZ
Outline: (§2)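 Disc diffusion on Sabouraud's dextrose agar. 100 µl of fungal suspension at 10⁶ CFU/ml is spread on the plate. Discs carry test compounds at two loadings in DMSO; DMSO alone is the negative control. Clotrimazole disc is the positive reference. Plates are incubated at 27 °C for 72 h, and the zone of inhibition diameter is measured.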

Proteus vulgaris = test: Antimicrobial activity against Proteus vulgaris NCIM 2027 at 500 ug/disk after 24 hrs by disk diffusion method; assay type: functional
Outline: (§3)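 Disc diffusion on Mueller–Hinton agar. 100 µl of bacterial suspension at 10⁸ CFU/ml is spread on the plate. Discs carry test compounds at two loadings, dissolved in DMSO; DMSO alone serves as negative control. Ofloxacin disc is the positive reference. Plates are incubated at 37 °C for 24 h, and the inhibition zone diameter is measured.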

[3] = system: Rhodococcus corynebacterioides; test: Antimicrobial activity against Corynebacterium rubrum NCIM 2252 at 1000 ug/disk after 24 hrs by disk diffusion method; assay type: functional; settings: Rhodococcoides corynebacterioides; for zone of inhibition at 1000 µg/disc: NCIM 2252, 24 h, read-out: DIZ; outline: as §3
Bacillus subtilis [4] = test: Antimicrobial activity against Bacillus subtilis NCIM 2063 at 500 ug/disk after 24 hrs by disk diffusion method; assay type: functional; settings: NCIM 2063, 24 h, read-out: DIZ; outline: as §3
Aliivibrio fischeri [5] = test: Antimicrobial activity against Vibrio fischeri NCIM 2154 after 24 hrs by serial dilution method; assay type: functional; settings: NCIM 2154, 24 h
Bacillus cereus = test: Antimicrobial activity against Bacillus cereus NCIM 2155 at 1000 ug/disk after 24 hrs by disk diffusion method; assay type: functional; outline: as §3
Aspergillus parasiticus [6] = test: Antimicrobial activity against Aspergillus parasiticus NCIM 904 after 72 hrs by serial dilution method; assay type: functional; settings: NCIM 904, 72 h
Outline: (§4)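 MIC by broth dilution in Sabouraud's dextrose broth, only for fungi sensitive in disc diffusion. Two-fold serial dilutions of compounds are made in 1 ml broth per tube, range 3.9 to 1000. Inoculated tubes are incubated at 27 °C for 72 h.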

Salmonella typhimurium [7] = test: Antimicrobial activity against Salmonella Typhimurium NCIM 2501 at 500 ug/disk after 24 hrs by disk diffusion method; assay type: functional, Salmonella enterica subsp. enterica serovar Typhimurium; settings: for zone of inhibition at 500 µg/disc: Salmonella enterica, NCIM 2501, 24 h, read-out: DIZ
Outline: (§5)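 Disc diffusion. 100 µl of bacterial suspension at 10⁸ CFU/ml was spread on Mueller–Hinton agar. Discs loaded with test compound dissolved in DMSO were placed on the lawn, with a DMSO-only disc as negative control. Plates were incubated at 37 °C for 24 h, and the inhibition zone diameter was measured.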

Rhodotorula mucilaginosa [8] = test: Antimicrobial activity against Rhodotorula rubra NCIM 3174 at 1000 ug/disk after 72 hrs by disk diffusion method; assay type: functional; settings: NCIM 3174, 72 h, read-out: DIZ; outline: as §1
Escherichia coli [9] = test: Antimicrobial activity against Escherichia coli NCIM 2065 at 500 ug/disk after 24 hrs by disk diffusion method; assay type: functional; settings: for zone of inhibition at 500 µg/disc: NCIM 2065, 24 h, read-out: DIZ; outline: as §3
Pseudomonas aeruginosa = test: Antimicrobial activity against Pseudomonas aeruginosa NCIM 2200 at 1000 ug/disk after 24 hrs by disk diffusion method; assay type: functional; outline: as §3
Aliivibrio fischeri [10] = test: Antimicrobial activity against Vibrio fischeri NCIM 2154 at 1000 ug/disk after 24 hrs by disk diffusion method; assay type: functional; settings: NCIM 2154, 24 h, read-out: DIZ; outline: as §5
Aspergillus parasiticus [11] = test: Antimicrobial activity against Aspergillus parasiticus NCIM 904 at 1000 ug/disk after 72 hrs by disk diffusion method; assay type: functional; settings: NCIM 904, 72 h, read-out: DIZ; outline: as §2
Staphylococcus [12] = test: Antimicrobial activity against Staphylococcus albus NCIM 2178 at 1000 ug/disk after 24 hrs by disk diffusion method; assay type: functional; outline: as §5
Klebsiella aerogenes [13] = test: Antimicrobial activity against Klebsiella aerogenes NCIM 2239 at 500 ug/disk after 24 hrs by disk diffusion method; assay type: functional; outline: as §3
Aspergillus flavus [14] = test: Antimicrobial activity against Aspergillus flavus NCIM 902 after 72 hrs by serial dilution method; assay type: functional; settings: NCIM 535, 72 h, in the assay text read “NCIM 535” for “NCIM 902”; outline: as §4
Rhodotorula mucilaginosa [15] = test: Antimicrobial activity against Rhodotorula rubra NCIM 3174 after 72 hrs by serial dilution method; assay type: functional; settings: NCIM 3174, 72 h
Outline: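 MIC by broth dilution in Sabouraud's dextrose broth, run only on fungi found sensitive in the disc assay. Twofold serial dilutions were made in 1 ml broth per tube, covering 3.9 to 1000. Inoculated tubes were incubated at 27 °C for 72 h.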

Bacillus subtilis [16] = test: Antimicrobial activity against Bacillus subtilis NCIM 2063 at 1000 ug/disk after 24 hrs by disk diffusion method; assay type: functional; settings: NCIM 2063, 24 h, read-out: DIZ; outline: as §3
Escherichia coli [17] = test: Antimicrobial activity against Escherichia coli NCIM 2065 at 1000 ug/disk after 24 hrs by disk diffusion method; assay type: functional; settings: NCIM 2065, 24 h, read-out: DIZ; outline: as §3
Aspergillus flavus [18] = test: Antimicrobial activity against Aspergillus flavus NCIM 902 at 500 ug/disk after 72 hrs by disk diffusion method; assay type: functional; settings: NCIM 902, 72 h, read-out: DIZ; outline: as §2
Penicillium chrysogenum [19] = test: Antimicrobial activity against Penicillium chrysogenum NCIM 707 at 1000 ug/disk after 72 hrs by disk diffusion method; assay type: functional; outline: as §2
[20] = system: Rhodococcus corynebacterioides; test: Antimicrobial activity against Corynebacterium rubrum NCIM 2252 at 500 ug/disk after 24 hrs by disk diffusion method; assay type: functional; settings: Rhodococcoides corynebacterioides; for zone of inhibition at 500 µg/disc: NCIM 2252, 24 h, read-out: DIZ; outline: as §3
Aspergillus fumigatus = test: Antimicrobial activity against Aspergillus fumigatus NCIM 902 at 1000 ug/disk after 72 hrs by disk diffusion method; assay type: functional; settings: for zone of inhibition at 1000 µg/disc: NCIM 902, 72 h, read-out: DIZ; outline: as §2
Penicillium chrysogenum [21] = test: Antimicrobial activity against Penicillium chrysogenum NCIM 707 at 500 ug/disk after 72 hrs by disk diffusion method; assay type: functional; outline: as §2
Salmonella typhimurium [22] = test: Antimicrobial activity against Salmonella Typhimurium NCIM 2501 at 1000 ug/disk after 24 hrs by disk diffusion method; assay type: functional, Salmonella enterica subsp. enterica serovar Typhimurium; settings: for zone of inhibition at 1000 µg/disc: Salmonella enterica, NCIM 2501, 24 h, read-out: DIZ; outline: as §5
Lipomyces lipofer = test: Antimicrobial activity against Lipomyces lipofer NCIM 3252 at 1000 ug/disk after 72 hrs by disk diffusion method; assay type: functional; settings: for zone of inhibition at 1000 µg/disc: NCIM 3252, 72 h, read-out: DIZ; outline: as §2
Staphylococcus [23] = test: Antimicrobial activity against Staphylococcus albus NCIM 2178 at 500 ug/disk after 24 hrs by disk diffusion method; assay type: functional; outline: as §5
Escherichia coli [24] = test: Antimicrobial activity against Escherichia coli NCIM 2065 after 24 hrs by serial dilution method; assay type: functional; settings: NCIM 2065, 24 h
Outline: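 Broth dilution MIC in nutrient broth, run only for organisms found sensitive in disc diffusion. Compounds are two-fold serially diluted in 1 ml sterile broth per tube, spanning 3.9 to 1000. Inoculated tubes are incubated at 37 °C for 24 h.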

Klebsiella aerogenes [25] = test: Antimicrobial activity against Klebsiella aerogenes NCIM 2239 at 1000 ug/disk after 24 hrs by disk diffusion method; assay type: functional; settings: for zone of inhibition at 1000 µg/disc: NCIM 2239, 24 h, read-out: DIZ; outline: as §3
Trichoderma viride = test: Antimicrobial activity against Trichoderma viride NCIM 1195 at 1000 ug/disk after 72 hrs by disk diffusion method; assay type: functional; settings: NCIM 1195, 72 h, read-out: DIZ; outline: as §1
[26] = Salmonella enterica subsp. enterica serovar Typhimurium

Structure (SMILES) | zone of inhibition at 500 µg/disc (Rhodotorula mucilaginosa [1]) [mm] | zone of inhibition at 1000 µg/disc (Aspergillus flavus [2]) [mm] | diameter of the inhibition zone (DIZ) (Proteus vulgaris) | zone of inhibition at 500 µg/disc (Bacillus subtilis [4]) [mm] | MIC (Aliivibrio fischeri [5]) [µg/mL] | MIC (Aspergillus parasiticus [6]) [µg/mL] | zone of inhibition at 500 µg/disc (Salmonella typhimurium [7]) [mm] | zone of inhibition at 1000 µg/disc (Rhodotorula mucilaginosa [8]) [mm] | zone of inhibition at 500 µg/disc (Escherichia coli [9]) [mm] | diameter of the inhibition zone (DIZ) (Pseudomonas aeruginosa) | zone of inhibition at 1000 µg/disc (Aliivibrio fischeri [10]) [mm] | zone of inhibition at 1000 µg/disc (Aspergillus parasiticus [11]) [mm] | diameter of the inhibition zone (DIZ) (Staphylococcus [12]) | MIC (Aspergillus flavus [14]) [µg/mL] | MIC (Rhodotorula mucilaginosa [15]) [µg/mL] | zone of inhibition at 1000 µg/disc (Bacillus subtilis [16]) [mm] | zone of inhibition at 1000 µg/disc (Escherichia coli [17]) [mm] | zone of inhibition at 500 µg/disc (Aspergillus flavus [18]) [mm] | MIC (Escherichia coli [24]) [µg/mL] | zone of inhibition at 1000 µg/disc (Trichoderma viride) [mm] | other results
CC1(C)CC(=O)C2=C(C1)Nc1c(ccc3ccccc13)C2c1ccccc1Cl (stereo not drawn) | 10 | 10 | inactive | 7 | 62.5 (≈ 161 µM) | 62.5 (≈ 161 µM) | 10 | 13 | 7 | inactive | 9 | 10 | inactive | 62.5 (≈ 161 µM) | 15.6 (≈ 40.2 µM) | 8 | 8 | 8 | 125 (≈ 322 µM) | 8 | diameter of the inhibition zone (DIZ) [3]: inactive; zone of inhibition at 1000 µg/disc (Bacillus cereus; NCIM 2155, 24 h, read-out: DIZ): 11 mm; diameter of the inhibition zone (DIZ) (Klebsiella aerogenes [13]): inactive; diameter of the inhibition zone (DIZ) (Penicillium chrysogenum [19]): inactive; diameter of the inhibition zone (DIZ) [20]: inactive; zone of inhibition at 1000 µg/disc (Aspergillus fumigatus): 8 mm; diameter of the inhibition zone (DIZ) (Penicillium chrysogenum [21]): inactive; zone of inhibition at 1000 µg/disc (Salmonella typhimurium [22]): 13 mm; zone of inhibition at 1000 µg/disc (Lipomyces lipofer): 10 mm; diameter of the inhibition zone (DIZ) (Staphylococcus [23]): inactive; zone of inhibition at 1000 µg/disc (Klebsiella aerogenes [25]): 9 mm
O=C1CCCC2=C1C(c1ccc(O)cc1)c1ccc3ccccc3c1N2 (stereo not drawn) | 12 | 8 | – | 9 | 125 (≈ 366 µM) | 15.6 (≈ 45.7 µM) | 7 | 14 | 7 | – | 9 | 13 | – | 125 (≈ 366 µM) | 7.8 (≈ 22.8 µM) | 11 | 9 | 7 | 125 (≈ 366 µM) | 11 | zone of inhibition at 500 µg/disc (Proteus vulgaris; NCIM 2027, 24 h, read-out: DIZ): 7 mm; zone of inhibition at 1000 µg/disc [3]: 9 mm; diameter of the inhibition zone (DIZ) (Bacillus cereus): inactive; zone of inhibition at 1000 µg/disc (Pseudomonas aeruginosa; NCIM 2200, 24 h, read-out: DIZ): 9 mm; zone of inhibition at 1000 µg/disc (Staphylococcus [12]; NCIM 2178, 24 h, read-out: DIZ): 10 mm; zone of inhibition at 500 µg/disc (Klebsiella aerogenes [13]; NCIM 2239, 24 h, read-out: DIZ): 7 mm; zone of inhibition at 1000 µg/disc (Penicillium chrysogenum [19]; NCIM 707, 72 h, read-out: DIZ): 10 mm; zone of inhibition at 500 µg/disc [20]: 7 mm; diameter of the inhibition zone (DIZ) (Aspergillus fumigatus): inactive; zone of inhibition at 500 µg/disc (Penicillium chrysogenum [21]; NCIM 707, 72 h, read-out: DIZ): 9 mm; zone of inhibition at 1000 µg/disc (Salmonella typhimurium [22]): 9 mm; zone of inhibition at 1000 µg/disc (Lipomyces lipofer): 11 mm; zone of inhibition at 500 µg/disc (Staphylococcus [23]; NCIM 2178, 24 h, read-out: DIZ): 8 mm; zone of inhibition at 1000 µg/disc (Klebsiella aerogenes [25]): 10 mm
O=C1CCCC2=C1C(c1ccccc1Cl)c1ccc3ccccc3c1N2 (stereo not drawn) | 13 | 9 | inactive | 7 | 125 (≈ 347 µM) | 62.5 (≈ 174 µM) | – | 16 | – | inactive | 9 | 10 | inactive | 62.5 (≈ 174 µM) | 3.9 (≈ 10.8 µM) | 10 | 8 | 7 | 125 (≈ 347 µM) | 10 | zone of inhibition at 1000 µg/disc [3]: 8 mm; diameter of the inhibition zone (DIZ) (Bacillus cereus): inactive; diameter of the inhibition zone (DIZ) (Salmonella typhimurium [7]; [26]): inactive; diameter of the inhibition zone (DIZ) (Escherichia coli [9]): inactive; diameter of the inhibition zone (DIZ) (Klebsiella aerogenes [13]): inactive; diameter of the inhibition zone (DIZ) (Penicillium chrysogenum [19]): inactive; zone of inhibition at 500 µg/disc [20]: 7 mm; zone of inhibition at 1000 µg/disc (Aspergillus fumigatus): 9 mm; diameter of the inhibition zone (DIZ) (Penicillium chrysogenum [21]): inactive; diameter of the inhibition zone (DIZ) (Salmonella typhimurium [22]; [26]): inactive; diameter of the inhibition zone (DIZ) (Lipomyces lipofer): inactive; diameter of the inhibition zone (DIZ) (Staphylococcus [23]): inactive; diameter of the inhibition zone (DIZ) (Klebsiella aerogenes [25]): inactive
